Rows were chosen to be rich in hits. Some 12% of all compounds tested hit in one or more screens of this group.
ABCB1 block: blocks JC-1 efflux by human ABCB1 transporter | CCRF-Adr cells, flow cytometry | inhibition, % at 6.6 µM | 0.067% of 190,000 active; in the data active = inhibition above about 40%;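 also: higher value means more JC-1 retained so stronger ABCB1 efflux block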
Target sequence (P08183 whole entry, looked up): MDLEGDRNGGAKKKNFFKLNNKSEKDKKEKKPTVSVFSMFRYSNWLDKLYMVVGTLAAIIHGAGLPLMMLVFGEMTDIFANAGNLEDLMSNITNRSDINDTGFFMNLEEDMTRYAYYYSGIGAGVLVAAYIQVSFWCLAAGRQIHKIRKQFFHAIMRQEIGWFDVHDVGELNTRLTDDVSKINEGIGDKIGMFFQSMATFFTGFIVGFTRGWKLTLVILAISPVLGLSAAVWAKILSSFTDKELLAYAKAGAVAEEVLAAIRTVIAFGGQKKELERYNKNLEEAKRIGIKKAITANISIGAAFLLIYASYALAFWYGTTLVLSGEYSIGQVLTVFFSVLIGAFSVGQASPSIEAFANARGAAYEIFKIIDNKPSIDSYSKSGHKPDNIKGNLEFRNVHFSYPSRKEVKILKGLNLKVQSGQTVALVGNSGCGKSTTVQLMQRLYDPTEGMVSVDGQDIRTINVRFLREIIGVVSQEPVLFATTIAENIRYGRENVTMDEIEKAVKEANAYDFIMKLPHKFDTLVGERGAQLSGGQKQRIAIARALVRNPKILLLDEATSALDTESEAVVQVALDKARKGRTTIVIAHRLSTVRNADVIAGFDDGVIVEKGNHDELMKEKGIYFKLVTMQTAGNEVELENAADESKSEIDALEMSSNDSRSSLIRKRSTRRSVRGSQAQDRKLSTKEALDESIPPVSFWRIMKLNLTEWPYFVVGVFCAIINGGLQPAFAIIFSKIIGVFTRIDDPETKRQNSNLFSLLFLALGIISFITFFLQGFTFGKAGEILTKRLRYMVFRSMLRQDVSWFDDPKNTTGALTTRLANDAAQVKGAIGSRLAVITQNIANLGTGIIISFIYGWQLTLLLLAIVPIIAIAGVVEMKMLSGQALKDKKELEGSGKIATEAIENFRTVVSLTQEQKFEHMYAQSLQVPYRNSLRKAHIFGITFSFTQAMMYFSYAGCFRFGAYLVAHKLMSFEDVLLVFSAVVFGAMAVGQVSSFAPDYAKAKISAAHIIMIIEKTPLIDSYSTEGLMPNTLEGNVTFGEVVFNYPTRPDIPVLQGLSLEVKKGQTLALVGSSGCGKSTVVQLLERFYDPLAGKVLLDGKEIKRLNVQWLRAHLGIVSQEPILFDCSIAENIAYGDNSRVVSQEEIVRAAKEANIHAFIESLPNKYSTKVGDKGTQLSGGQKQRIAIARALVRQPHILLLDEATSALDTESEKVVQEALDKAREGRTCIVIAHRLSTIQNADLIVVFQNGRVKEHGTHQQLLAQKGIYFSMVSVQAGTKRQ
ABCG2 inh: inhibitors of human ABCG2 transporter, ABCB1 counter-screen; IgMXP3 cells, JC-1 efflux, flow cytometry; inhibition, % at 6.6 µM; 0.1% of 190,000 active; AID 1325;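 active = inhibition above 80%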
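material = IgMXP3 (ABCG2) plus far-red-tagged CCRF-Adr (ABCB1) cells | amount = 3 million cells/mL, equal mix of both lines | also added = JC-1 transporter substrate | dosing = one concentration, 6.6 µM final | schedule = 10 min at 25 °C | measured by = flow cytometric JC-1 green MFI at 530 nm | read-out basis = percent efflux inhibition, scaled nicardipine 100% to DMSO 0%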
L major viab: reduces viability of Leishmania major promastigotes. resazurin fluorescence viability. inhibition, % at 10 µM. 9% of 200,000 active. AID 1063; in the data active = inhibition above about 50%;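 also: promastigotes grown with compound for 44 hours at 28 °C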
RAM inhibit: yeast RAM network inhibition; S. cerevisiae dse1pr::URA3 reporter, 5-FOA growth OD615, 2 d; analog-sensitive cbk1-as2 kinase mutant strain; 1.8% of 190,000 active; inhibition, % at 50 µM;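 active = inhibition above a set limit, 3 SD over mean compound inhibition, cut at about 8.4% in these data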;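 also: inhibition rescues growth on 5-FOA so higher OD means more RAM inhibition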
WT yeast gro inh: growth inhibition of WT yeast, mitochondrial fusion screen; inhibition, % at 10 µM; mitochondrial fusion phenotypic screen, WT strain; 2.1% of 190,000 active; in the data active = inhibition above about 58%; tested in S. cerevisiae
Hits are given with their value; – = inactive; · = no result given.

SMILES	ABCB1 block	ABCG2 inh	L major viab	RAM inhibit	WT yeast gro inh
CCOC(=O)c1sc(C)c2c1NC(c1ccc(Cl)cc1)NC2=O (stereo not given)	–	–	–	–	–
N#Cc1c(Cl)cccc1-n1ccnc1	–	–	–	–	–
N#Cc1cc(O)c(-n2nnc3ccccc32)cc1C#N	–	–	–	–	–
COC(=O)c1cnn(-c2ccc(C)c(C)c2)c1-n1cccc1	–	–	65	–	–
COc1ccc(CNC(=O)c2ccc(CS(=O)(=O)Cc3ccccc3F)o2)cc1	–	–	–	–	–
CCCC(=O)NC(=S)Nc1nc(-c2ccc(OC)cc2)cs1	–	–	–	10	–
CCOC(=O)c1[nH]ncc1CN1CCN(Cc2ccccc2)C(CCO)C1 (stereo not given)	–	–	–	–	–
CC(C)(C)C1=NN(C(=O)c2ccccc2)C(O)(C(C)(C)C)C1 (stereo not given)	–	–	–	10	–
CCC(C)(C)n1nnnc1CN(Cc1ccc(Cl)cc1)Cc1ccco1	–	–	56.4	–	–
O=C(N/N=C/c1ccc2c(c1)OCO2)c1ccc2ccccc2n1	–	–	78	–	–
Cc1ccc(-c2nnc(N3CCCCC3)c3ccccc23)cc1S(=O)(=O)N(C)C	–	–	–	–	–
Cc1cccc2sc(N(CCCN(C)C)C(=O)COc3ccc(Cl)cc3)nc12	–	–	–	–	89.7
O=C(Cn1cc(C(=O)C(F)(F)F)c2ccccc21)N1CCOCC1	–	–	–	–	–
COc1ccc(-c2nn(-c3ccccc3)cc2C(=O)N2CCOCC2)cc1	–	–	–	–	–
O=C(Nc1ccc(Oc2nnc(-c3ccccc3)c3ccccc23)cc1)c1ccccc1	–	–	77.0	–	–
CCC1SC2=NC(C)=C(C(=O)OC)C(c3ccc(C)cc3)N2C1=O (stereo not given)	–	–	–	–	–
COc1ccc(-n2cc(CNCCCn3ccnc3)c(-c3cccc(F)c3)n2)cc1	–	–	100	–	–
O=C(NC1CCCCC1)c1c2c(nc3ccccc13)CCC2	–	–	–	–	–
CC(O)CNCc1ccc(-c2ccccc2)cc1 (stereo not given)	–	–	89	–	–
CCN1CCS/C1=C\C=C\C1=[N+](CC)CCS1	–	–	100	–	–
CC1=CCC2C(=O)N(c3ccc(OC(=O)c4ccco4)cc3)C(=O)C2C1 (stereo not given)	–	–	–	–	–
O=C(CCNc1ccc(F)cc1)c1cccc([N+](=O)[O-])c1	–	–	97	–	–
Cc1ccc(-c2nn(-c3ccccc3)c3[nH]c(=O)c(CNCc4ccccc4)cc23)cc1	–	–	97	–	–
COc1ccc2c(c1)c1nnc(SCC(=O)N3C(C)CCCC3C)nc1n2C (stereo not given)	–	–	78.1	–	–
Cc1ccc(C(=O)N2CCN(S(=O)(=O)c3ccccc3[N+](=O)[O-])CC2)o1	–	–	–	–	–
SMILES	ABCB1 block	ABCG2 inh	L major viab	RAM inhibit	WT yeast gro inh
Cc1cccc(NC(=O)CSc2nnc(CNC(=O)c3ccc(S(=O)(=O)N(C)C)cc3)n2-c2ccccc2)c1	–	–	54.7	–	–
NNc1nc2c(Cl)ccc(Cl)c2s1	–	–	97.6	–	–
O=C(NCCN1CCOCC1)c1ccc(CSCc2cccc(Cl)c2)o1	–	–	–	–	–
CCCCn1c(N)c(N(CCOC)C(=O)CN2c3ccccc3CC2C)c(=O)[nH]c1=O (stereo not given)	–	–	–	–	–
CC(/C=N/n1c(-c2ccco2)n[nH]c1=S)=C\c1ccccc1	–	–	–	–	73.4
FC(F)Oc1ccc(NC(=S)N2CCN(Cc3ccccc3)CC2)cc1	–	–	80	–	–
CCOCCCn1c(=N)c(C(=O)NCCN2CCOCC2)cc2c(=O)n3cccc(C)c3nc21	–	–	61	–	–
Cc1ccccc1N1C(=O)CN(Cc2sccc2C)C1=S	–	–	92.8	–	–
Cc1ccc(CN2CCN(CCCc3ccccc3)CC2CCO)cc1 (stereo not given)	–	–	87	–	–
OCCC1CN(Cc2ccccc2OC2CCCC2)CCN1Cc1ccsc1 (stereo not given)	–	–	60.6	–	–
CCc1ccc(NC(=O)CO/N=C(\C)c2cc3ccccc3o2)cc1	–	–	–	8.4	–
CC(C)CCN1CCN(Cc2cnc(N3CCCC3)s2)CC1CCO (stereo not given)	–	–	–	–	–
O=C(CCl)Nc1ccccc1Sc1ccc(Cl)cc1	–	–	–	–	–
CC(=O)N1c2ccccc2C2(O)N=C(C)SC12 (stereo not given)	–	–	–	–	–
N#CCCCN1C(=O)C(=C(C#N)C#N)c2ccccc21	–	–	–	–	–
O=c1c2c3c(sc2n2cnnc2n1CCc1ccccc1)CCCC3	–	–	–	8.9	–
CCOC(=O)c1c(C)[nH]c(C2=NNC(=Nc3cccc(Cl)c3)SC2)c1C	–	–	–	–	63
Cc1cc(C2(c3ccc(O)c(C)c3)OC(=O)c3ccccc32)ccc1O	–	–	–	–	–
O=C(NCc1cccnc1)C(=O)NCC(c1ccco1)N1CCN(c2ccccc2F)CC1 (stereo not given)	–	–	55.9	–	–
COc1ccc(CN(C)Cc2nc3scc(-c4ccccc4)c3c(=O)[nH]2)cc1OC	–	–	63	–	–
Cc1nn(Cc2ccccc2)c2sc(C(=O)NCc3cccnc3)cc12	–	–	–	–	–
OC(COC(c1ccccc1)c1ccccc1)CN1CCc2ccccc2C1 (stereo not given)	–	–	–	–	–
COc1cc(-c2nc(-c3ccccc3)c(-c3cccs3)[nH]2)cc(OC)c1OC	·	·	89.9	–	–
CN(C)C(CNS(=O)(=O)c1ccc(Cl)cc1)c1cccnc1 (stereo not given)	–	–	–	–	–
Cc1nc(CC(C)C)cc(C(=O)N2CCCC(CNS(=O)(=O)c3cccs3)C2)n1 (stereo not given)	–	–	–	–	–
CCN(CC)c1ccc(NC(=O)c2cnccn2)cc1S(=O)(=O)Nc1ccc(OC)cc1	–	–	64.0	–	–
COc1ccc(C(C(=O)NC2CCCC2)N(C(=O)c2snc(-c3ccc(F)cc3)c2N)c2ccc(OC)cc2)cc1 (stereo not given)	–	–	63.0	–	–
CC1CC(N(C(=O)c2ccc(Cl)cc2)c2ccccc2)c2ccccc2N1C(=O)c1ccco1 (stereo not given)	–	–	56.5	–	83.6
COc1ccccc1C1CC(c2cccs2)=Nc2ccccc2S1 (stereo not given)	–	–	–	–	–

Screening data from PubChem.
